Measurements pooled from the literature.
Compare with care: the assays were run in different laboratories.
Target: Serine/threonine-protein kinase TBK1 (TBK1, Homo sapiens, UniProt Q9UHD2)
Sequence (Q9UHD2 1-729, as in one of the studies): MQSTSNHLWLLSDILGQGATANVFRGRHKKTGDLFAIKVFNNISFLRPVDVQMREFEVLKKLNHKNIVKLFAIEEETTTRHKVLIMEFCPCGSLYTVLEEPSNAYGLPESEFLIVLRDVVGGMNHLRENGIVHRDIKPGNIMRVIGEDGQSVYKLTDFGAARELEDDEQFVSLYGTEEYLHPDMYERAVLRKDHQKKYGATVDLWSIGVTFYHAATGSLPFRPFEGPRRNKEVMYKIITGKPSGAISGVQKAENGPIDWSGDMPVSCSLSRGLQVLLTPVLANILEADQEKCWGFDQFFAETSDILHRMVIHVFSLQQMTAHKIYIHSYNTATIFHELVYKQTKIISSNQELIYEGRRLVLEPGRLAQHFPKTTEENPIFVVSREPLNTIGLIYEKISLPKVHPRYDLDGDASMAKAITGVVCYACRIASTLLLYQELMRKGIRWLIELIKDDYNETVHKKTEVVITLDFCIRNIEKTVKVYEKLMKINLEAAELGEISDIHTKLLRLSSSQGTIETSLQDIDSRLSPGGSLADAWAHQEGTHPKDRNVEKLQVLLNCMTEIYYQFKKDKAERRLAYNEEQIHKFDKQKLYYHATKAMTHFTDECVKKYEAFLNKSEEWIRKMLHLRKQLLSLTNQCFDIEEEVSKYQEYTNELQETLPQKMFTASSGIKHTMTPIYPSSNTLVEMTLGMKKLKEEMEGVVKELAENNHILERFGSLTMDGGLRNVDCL

SMILES | assay | setting | measurement | result
COc1ncccc1-c1cnn2ccc(N3CCN(C(=O)OC(C)C)CC3)nc12 | binding, competition with immobilised ligand | 1 µM | remaining binding | 78%
COc1cc(Nc2ncc(F)c(Nc3ccc4c(n3)NC(=O)C(C)(C)O4)n2)cc(OC)c1OC | binding | 10 µM | inhibition | 100%
CC(C)(C)c1cc(C=C(C#N)C#N)cc(Br)c1O | enzyme activity, inhibitor | 0.5 µM | remaining activity | 90.2%
Cn1cc(-c2cccc(N3CCc4c(sc5c4CC(C)(C)C5)C3=O)c2CO)cc(Nc2ccncn2)c1=O | enzyme activity, inhibitor | 1 µM | inhibition | 4%
Cn1cncc1[C@](O)(COc1ccc(C#N)cc1-c1ccc(OC(F)(F)F)cc1)c1ccc(C#N)cc1 | cell-free assay, competition with immobilised ligand | 1 µM | remaining binding | 100%
Cn1cc(-c2cc(F)cc(N3CCn4c(cc5c4CCCC5)C3=O)c2CO)cc(Nc2ccc(N3CCN(C4COC4)CC3)cn2)c1=O | enzyme activity, inhibitor | 0.1 µM | inhibition | 18%
C#Cc1n[nH]c2c(-c3cn(C(C)c4ccccn4)c(=O)[nH]c3=O)cc(F)cc12 (centres unmarked) | enzyme activity, inhibitor | 1 µM | inhibition | 6.5%
N#CC1(c2ccccn2)CCN(Cc2cc(C(=O)O)c(=O)n3ccccc23)CC1 | cell-free assay, competition with immobilised ligand | 1 µM | remaining binding | 98%
O=c1[nH]c2ccccc2n1C1CCN(Cc2ccc(-c3[nH]c4cc5ncnc5cc4nc3-c3ccccc3)cc2)CC1 | cell-free assay | 0.5 µM | remaining signal | 92.7%
C#Cc1n[nH]c2c(-c3cn([C@@H](C)c4ccccc4)c(=O)[nH]c3=O)cc(F)cc12 | enzyme activity, inhibitor | 0.1 µM | inhibition | 4.4%
Cc1nn(C)cc1-c1nc2c(N3CCN(Cc4ccc(Cl)cc4)CC3)c(Cl)cnc2[nH]1 | binding, competition with immobilised ligand | 1 µM | remaining binding | 90%
